Source: PubChem BioAssay
Activity calls are given as the source filed them. Rule as the data show it, unless noted: active = inhibition above about 30%; inactive = the rest.

How the values were obtained:
[1] = reduced viability of SK-BR-3 breast cancer cells – cell-based, 24 h, human, pilot screen (AID 572;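 active = viability at or below 10% of carrier control in both of two separate runs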;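 also: compound exposure lasted between 18 and 24 h rather than exactly 24 h; 100% = carrier-treated control wells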); conditions: SK-BR-3 viability, CellTiter-Glo luminescence, at 10 µM, stronger effect = lower value
[2] = HUVEC growth inhibition – cell-based, human, primary screen (AID 575;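 active = viability at or below 30% in both replicate assays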;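 also: 100% = median of untreated cell wells with 0.1% DMSO on each plate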); conditions: HUVEC proliferation, CellTiter-Glo luminescence, 72 h; at 10 µM; stronger effect = lower value
Summary of the method: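 System – primary HUVEC, no more than 12 passages · Medium – Low-serum (2% FBS) EBM, supplemented · Times – 72 h exposure, 37 °C, 5% CO2, 30 min RT equilibration · Measured by – luminescent ATP assay · Read-out – % viability relative to median vehicle-well signal on each plate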

[3] = H69AR cell proliferation blockers – human, duplicate replicates, primary screen (AID 580;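 active = viability at or under a set limit in both replicates, limit being median viability minus 3 SD, cut at about 48% in these data, passing the limit was not always enough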;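 also: 100% = mean luminescence of untreated wells and 0% = no signal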); conditions: H69AR lung tumor cells viability, ATP luminescence, 72 h; at 10 µM; stronger effect = lower value
[4] = MRP1 drug-resistance reversers in H69AR cells – cell-based, doxorubicin co-treatment, pilot screen (AID 601;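 active = viability loss from added drug above about 55%, and viability with drug at most 40%, in both replicates, limit read from the data, passing the limit was not always enough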); conditions: CellTiter-Glo, 72 h, at 10 µM; for differential viability (reversal): stronger effect = higher value
[5] = yeast transport mutant growth inhibition pilot in 384-well plates, post-Golgi transport modulator project (AID 636; in the data active = inhibition above about 31%); conditions: absorbance 615 nm, about 18 h, stronger effect = higher value
[6] = growth suppression of yeast trafficking mutant, preliminary HTS, modulators of trafficking downstream of Golgi apparatus project, 1536-format plate, OD 615 nm (AID 637); conditions: yeast transport mutant growth, absorbance 615 nm, 18 h; stronger effect = higher value
[7] = H69AR cells + 2 uM doxorubicin, measured here: viability with 2 uM doxorubicin, stronger effect = lower value
[8] = H69AR cells, compound alone cytotoxicity

| Structure (SMILES) | viability [1] | viability [2] | viability [3] | differential viability (reversal) ([4]; H69AR cells + 2 uM doxorubicin) | viability [4, 7] [%] | viability [4, 8] [%] | inhibition [5] | inhibition [6] |
| --- | --- | --- | --- | --- | --- | --- | --- | --- |
| COc1ccccc1OCCOCCn1cnc2ccccc2c1=O | 87% (inactive) | 93.8% (inactive) | 87.7% (inactive) | -3.44% (inactive) | 91.1 | 87.7 | -5.75% (inactive) | 0.97% (inactive) |
| Cc1nc(NC(=O)c2ccccc2)sc1-c1csc(NCc2ccco2)n1 | 82% (inactive) | 89% (inactive) | 20.2% (active) | -42.5% (inactive) | 62.7 | 20.2 | 34.6% (active) | 9.27% (inactive) |
| O=C(CSc1nnc(-c2ccccc2Br)o1)Nc1cccc2ccccc12 | 89% (inactive) | 101% (inactive) | 105% (inactive) | 24.2% (inactive) | 81.2 | 105 | 0.39% (inactive) | -4.43% (inactive) |
| COc1ccccc1N1CCN(C(=O)CN(Cc2ccc(Cl)cc2)S(C)(=O)=O)CC1 | 91% (inactive) | 88.7% (inactive) | 99.8% (inactive) | 4.09% (inactive) | 95.7 | 99.8 | -5.45% (inactive) | -0.49% (inactive) |
| N#Cc1ccc(CSc2nnc(-c3ccccn3)n2-c2ccccc2)cc1 | 62% (inactive) | 93.5% (inactive) | 95.1% (inactive) | 6.06% (inactive) | 89.1 | 95.1 | -7.67% (inactive) | -1.09% (inactive) |
| C1COC(NC(C2CC2)C2CC2)=N1 | 94% (inactive) | 77.3% (inactive) | 84.9% (inactive) | 5.27% (inactive) | 79.6 | 84.9 | -1.3% (inactive) | -5.17% (inactive) |
| COc1nc(OC)nc(N2CCC(C(=O)NCc3cccs3)CC2)n1 | 93% (inactive) | 101% (inactive) | 91.9% (inactive) | -1.4% (inactive) | 93.3 | 91.9 | -5.32% (inactive) | -9.51% (inactive) |
| NS(=O)(=O)c1ccc(CCNC(=O)CCC2COc3ccccc3O2)cc1 (stereo unspecified) | 90% (inactive) | 105% (inactive) | 95.8% (inactive) | 8.33% (inactive) | 87.5 | 95.8 | -5.62% (inactive) | 0.16% (inactive) |
| CC1(C)CC(=O)c2sc(NS(C)(=O)=O)nc2C1 | 119% (inactive) | 101% (inactive) | 96% (inactive) | 12.7% (inactive) | 83.2 | 96 | -6.16% (inactive) | 1.94% (inactive) |
| CC(=O)Nc1ccc(S(=O)(=O)NCc2csc(-c3cccnc3)n2)cc1 | 97% (inactive) | 101% (inactive) | 97.6% (inactive) | -4.67% (inactive) | 102 | 97.6 | -1.69% (inactive) | 1.8% (inactive) |
| COc1ccc(COC(=O)c2n[nH]c3ccccc23)cc1F | 89% (inactive) | 85.2% (inactive) | 100% (inactive) | 8.74% (inactive) | 91.3 | 100 | -9.45% (inactive) | 3.82% (inactive) |
| O=C1OCCC1Sc1ncnc2sccc12 (stereo unspecified) | 78% (inactive) | 107% (inactive) | 104% (inactive) | 21.8% (inactive) | 82.3 | 104 | -4.93% (inactive) | -2.18% (inactive) |
| O=[N+]([O-])c1cccc2cn[nH]c12 | 113% (inactive) | 88.6% (inactive) | 99.5% (inactive) | 9.56% (inactive) | 90 | 99.5 | -0.91% (inactive) | 1.17% (inactive) |
| Cc1occc1C(=O)Nc1ccc(S(=O)(=O)N2CCN(C)CC2)cc1 | 71% (inactive) | 89.2% (inactive) | 90.4% (inactive) | 5.85% (inactive) | 84.5 | 90.4 | -3.01% (inactive) | 1.82% (inactive) |
| CCCc1cc(=O)[nH]c(SCc2ccccc2)n1 | 101% (inactive) | 106% (inactive) | 90.4% (inactive) | 8.54% (inactive) | 81.9 | 90.4 | 1.04% (inactive) | -2.46% (inactive) |
| CCCCOC(=O)c1cccc(NC(=O)CC)c1 | 113% (inactive) | 91.1% (inactive) | 89.6% (inactive) | 1.34% (inactive) | 88.3 | 89.6 | 5.71% (inactive) | 13.4% (inactive) |
| CCC(C(=O)N1CCc2cc(OC)c(OC)cc2C1)c1ccccc1 (stereo unspecified) | 99% (inactive) | 109% (inactive) | 94.5% (inactive) | 2.46% (inactive) | 92 | 94.5 | -4.52% (inactive) | -11.9% (inactive) |
| CC(=O)Nc1ccc(S(=O)(=O)CCC#N)cc1 | 109% (inactive) | 89.4% (inactive) | 91.7% (inactive) | -6.28% (inactive) | 98 | 91.7 | -1.17% (inactive) | 5.41% (inactive) |
| O=P(CCNCc1ccco1)(c1ccccc1)c1ccccc1 | 110% (inactive) | 97.8% (inactive) | 97.4% (inactive) | 2.59% (inactive) | 94.8 | 97.4 | -5.6% (inactive) | -4.18% (inactive) |
| CC1(C)C(c2cccs2)=[N+]([O-])C2(CCCCC/C2=N\O)N1O (stereo unspecified) | 99% (inactive) | 101% (inactive) | 110% (inactive) | 18.4% (inactive) | 91.8 | 110 | -7.95% (inactive) | -1.27% (inactive) |
| CC1CC(C)CN(c2nc3c(c(=O)[nH]c(=O)n3C)n2CCCSc2nc3ccccc3s2)C1 (stereo unspecified) | 59% (inactive) | 115% (inactive) | 100% (inactive) | -5.73% (inactive) | 106 | 100 | -0.14% (inactive) | 4.36% (inactive) |
| O=C(COC(=O)c1ccccc1C(=O)c1ccccc1)c1ccco1 | 59% (inactive) | 105% (inactive) | 90.3% (inactive) | 2.52% (inactive) | 87.8 | 90.3 | -1.1% (inactive) | 2.36% (inactive) |
| O=C(C1CCCO1)N1CCN(S(=O)(=O)c2ccccc2)CC1 (stereo unspecified) | 79% (inactive) | 98.1% (inactive) | 99.1% (inactive) | -6.22% (inactive) | 105 | 99.1 | -6.3% (inactive) | 3.27% (inactive) |
| CC1=Nn2c(nnc2-c2ccccc2)SC1 | 96% (inactive) | 105% (inactive) | 95.2% (inactive) | 17.6% (inactive) | 77.7 | 95.2 | -0.93% (inactive) | 0% (inactive) |
| Clc1ccc2c(c1)C(N1CCNCC1)=Nc1ccccc1O2 | 73% (inactive) | 46% (inactive) | 84.4% (inactive) | 11.4% (inactive) | 73 | 84.4 | -1.3% (inactive) | -3.83% (inactive) |
| NC(N)=NC(=O)c1nc(Cl)c(N)nc1N | 117% (inactive) | 86.5% (inactive) | 91.2% (inactive) | -4.34% (inactive) | 95.5 | 91.2 | -2.34% (inactive) | 1.67% (inactive) |
| CCCCCn1c(CN2CCN(c3cccc(Cl)c3)CC2)nc2c1c(=O)n(C)c(=O)n2C | 97% (inactive) | 69.2% (inactive) | 88% (inactive) | 38.5% (inactive) | 49.5 | 88 | 7.7% (inactive) | 11.6% (inactive) |
